The whole screen tested about 320,000 compounds, of which about 200 (0.062%) were called active.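 How the source made its calls: active means activation above that plate's cutoff, the mean activation of tested compounds plus 3 SD (cut at about 6.6% in these data, passing the limit was not always enough); inactive means the rest.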 The entries come from a sample that favours actives as a whole.
Molecular target: Oxytocin receptor (Homo sapiens) (UniProt P30559)
Assay: human OXTR potentiators, primary screen, fluorescence, CHO-OTR cells, Fluo-8 calcium (AID 2445);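 further: 100% uses oxytocin at 75 nM as the full agonist control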
Conditions: Fluo-8 calcium fluorescence, potentiator mode, at 3 µM, active compounds read high, 0% = oxytocin EC15, 100% = EC100
Outline: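 test system = CHO-OTR cells, human receptor | compound = single-point 3.0 µM | schedule = 6 min compound pre-incubation at room temperature, 100 s kinetic read | signal = Fluo-8 no-wash calcium dye fluorescence, excitation 470-495 nm, emission 515-575 nm | repeats = single well per compound, singlicate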

Sequence of Oxytocin receptor (Homo sapiens) (P30559 whole entry, looked up): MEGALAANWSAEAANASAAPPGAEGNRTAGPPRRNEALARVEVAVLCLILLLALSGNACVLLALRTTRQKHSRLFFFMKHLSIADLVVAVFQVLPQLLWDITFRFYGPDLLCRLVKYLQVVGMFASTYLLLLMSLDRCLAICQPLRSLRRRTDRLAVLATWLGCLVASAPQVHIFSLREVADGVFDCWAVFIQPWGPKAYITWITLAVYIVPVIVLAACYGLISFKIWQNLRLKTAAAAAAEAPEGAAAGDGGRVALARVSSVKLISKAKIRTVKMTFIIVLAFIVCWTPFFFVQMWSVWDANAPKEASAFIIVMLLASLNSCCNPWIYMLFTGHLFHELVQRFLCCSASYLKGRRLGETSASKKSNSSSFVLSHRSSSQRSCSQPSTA

activation, inactive:
N#Cc1c(NC(=O)C2CCCO2)sc2c1CCCCC2 (configuration not stated) -9.34%, COc1ccccc1CSc1ncc(-c2ccc([N+](=O)[O-])cc2)[nH]1 -15.7%, CCOC(=O)C1=C(C)OC(N)=C(C#N)C1c1cncc(-c2ccc(F)cc2)c1 (configuration not stated) -4.76%, Cc1cc(C)cc(N(CC(=O)NC2CCCC2)C(=O)CCC(=O)Nc2cc(C)on2)c1 -12.7%, C[C@H](NC(=O)c1nc[nH]c1C(=O)N[C@@H](C)C(=O)OC(C)(C)C)C(=O)OC(C)(C)C -3.66%, Cn1cccc1C(=O)N1CCc2ccccc2C1 -4.4%, NS(=O)(=O)c1cc(C(=O)OCC(=O)NNC(=O)c2ccccc2)ccc1Cl -5.64%, CCOc1ccccc1Nc1nnc(SCC(=O)NCC2CCCO2)s1 (configuration not stated) 0.07%, O=C(COC(=O)c1ccc(F)cc1F)Nc1ncccn1 -2.64%, O=C(O)CCCCOn1ccnc1 3.24%, COc1ccc(-c2nc3cnccn3c2NC2CCCCC2)cc1-c1cccc(Cl)c1 -2.33%, CCOc1cc(C2/C(=C(/O)c3ccc(S(=O)(=O)N4CCCCC4)cc3)C(=O)C(=O)N2CCOC)ccc1O (configuration not stated) -8.45%, CC(OC(=O)c1c(F)cccc1F)C(=O)NCCC1=CCCCC1 (configuration not stated) -1.25%, Cc1ccsc1CNn1cnnc1SCc1ccccc1F -4.45%, CCOC(=O)N1CCN(Cc2oc(CO)cc(=O)c2O)CC1 -9.68%, O=C(NC1CCCCCCC1)c1cccs1 -9.53%, O=P(O)(CP(=O)(c1ccccc1)c1ccccc1)c1ccccc1 -9.44%, c1ccc2c(-c3nn4nnnc4c4ccccc34)cccc2c1 -11%, CC(CNC(=O)c1ccc(N)cc1)NC(=O)c1ccc(N)cc1 (configuration not stated) -7.37%, CSc1nnnn1-c1c(C)cc(C)cc1C -1.91%, Brc1ccc(-c2n(-c3ccccn3)c3ccccc3[n+]2-c2ccccn2)cc1 -4.84%, Cc1ccc2c(c1)C(O)(CC(=O)c1cccc(-n3cccc3)c1)C(=O)N2 (configuration not stated) -5.12%, O=C(COC(=O)c1cc(=O)[nH]c2ccccc12)Nc1nc(-c2cccc(Br)c2)cs1 2.69%, Cc1cc(C)c2c(c1)c(C)cc1nnc(SCC(=O)NCc3ccco3)n12 -0.06%, COc1cccc(-n2c(=O)c3c(C)c(C(=O)N(C)C)sc3n(CC(=O)NCCc3ccc(OC)c(OC)c3)c2=O)c1 -15.7%, CN(Cc1ccccc1Cl)C(=O)C1CCC(=O)N(CCc2cccc(F)c2)C1 (configuration not stated) 5.76%, CC1CCC(NS(=O)(=O)c2ccc3c(c2)CC(=O)N3)CC1 (configuration not stated) -7.03%, O=C(Nc1ccccc1C(=O)N1CCOCC1)c1ccc(Cl)cc1 -4.35%, COCCN(C(=S)Nc1cccc(Cl)c1C)C(C)c1ccco1 (configuration not stated) 2.23%, O=C(Nc1ccc2c(c1)OCO2)C1CC(c2c(F)cccc2Cl)=NO1 (configuration not stated) -1.98%, COC(=O)C1(C)CC1(c1ccccc1)c1ccccc1 (configuration not stated) -14.7%, O=C1/C(=C/c2ccc3c(c2)OCO3)Oc2cc(OCC(=O)N3CC(O)C[C@H]3C(=O)O)ccc21 (some centres not stated) -2.05%, CCC(C)N(C(=O)COC(=O)C1C(C(=O)OC)=C(C)NC(C)=C1C(=O)OC)C1CCS(=O)(=O)C1 (configuration not stated) -7.92%, CCOc1ccccc1NC(=O)CCc1nnc2ccc(NCc3ccco3)nn12 0.12%, O=C(COC(=O)c1cc(S(=O)(=O)N2CCOCC2)ccc1Cl)NCCc1ccccc1 -5.23%, Cc1ccc(N2C(=O)C3C(c4ccccc4)(C2=O)C3(c2ccccc2)c2ccccc2)cc1 (configuration not stated) -5.54%, Cc1ccc(CS(=O)(=O)CCC(=O)NC2CC2)cc1 0.82%, COc1ccc2[nH]c(=O)c(CN(Cc3cccnc3)S(=O)(=O)c3ccccc3F)cc2c1 -13.1%, CC(C)=CCc1c(O)c(CC=C(C)C)c2occ(-c3ccc(O)cc3)c(=O)c2c1O -5.45%, CSc1cccc(NC(=O)CSc2ccccc2)c1 -15.7%, COc1ccc(NC(=O)CCNS(=O)(=O)c2ccc3c(c2)c(=O)n(C)c(=O)n3C)cc1OC -4.46%, CS(=O)(=O)Nc1ccccc1C(=O)OCC(=O)NC1CC1 -5.14%, O=C(COc1cc(Cl)c(Cl)cc1Cl)NC(=O)NC1CCCC1 2.91%, Cc1ccc2nc(NC(=O)C3CSC4(C)CCC(=O)N34)sc2c1 (configuration not stated) -1.9%, Cc1cccc(N=C2SC(C)CN2C(=O)CN2C(=O)NC3(CCCC3)C2=O)c1 (configuration not stated) -10%, CCOC(=O)[C@H]1[C@H]2COc3cc(OC)ccc3[C@@H]2N2C(=O)N(c3ccc(Br)cc3)C(=O)[C@@]12C -10.7%, O=C(NCc1ccc(Cl)cc1)C(=O)NCC1CCCN1S(=O)(=O)c1cccs1 (configuration not stated) -5.47%, CCC(C)[C@H](NC(=O)N1c2ccccc2NC(=O)[C@@H]1C(C)C)C(=O)N[C@@H](Cc1ccccc1)C(=O)O (some centres not stated) -4.93%, COc1ccc(N(C(=O)c2snc(C(N)=O)c2N)C(C(=O)NC2CCCC2)c2ccc(C)o2)c(OC)c1 (configuration not stated) -3.04%, NC1=NN(c2cccc(C(=O)O)c2)C(=O)C1 -3.83%, CCCCn1c(N)c(N(CC(C)C)C(=O)CSc2ccc([N+](=O)[O-])cc2)c(=O)[nH]c1=O 1.02%, CCCC(NC(=O)c1ccccc1)c1nc2ccccc2n1Cc1ccc(C(=O)OC)o1 (configuration not stated) 4.77%, COc1ccc(CCNC(=O)CCc2cn(C)c3ccccc23)c(OC)c1 -6.44%, CC1(C)CC(=O)C=C(c2ccc3ncccc3c2)C1 -1.73%, CCc1ccc(C(=O)NC(=S)Nc2ccccc2N2CCOCC2)cc1 -6.63%

activation, active:
O=C(NC(=S)Nc1ccccc1N1CCCCC1)c1ccc(F)cc1 25.2%, Cc1cc(C)cc(NC(=O)CSc2ccccc2)c1 12.9%
